Source: ChEMBL document CHEMBL1157699, “New small-size peptides possessing antifungal activity” (Bioorg Med Chem, 2010)
Residues, ends and D or L forms follow the SMILES beside them.

How the values were obtained:
Cryptococcus neoformans [1] = assay: Antifungal activity against Cryptococcus neoformans ATCC 32264 assessed as inhibition of fungal growth at 50 uM after 48 hrs by microbroth dilution method; assay type: functional; conditions: ATCC 32264, 48 h
Procedure, shortened: (§1)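 Cryptococcus run by CLSI M-27 A2 microbroth dilution in RPMI-1640. Peptide was diluted from DMSO stock to final 200, 100, 50, 25, 12.5, 6.25 and 3.125 µM. Inoculum was 1–5 × 10^3 CFU/ml from 24 h, 35 °C Sabouraud-chloramphenicol slants. Incubation was 48 h at 35 °C, moist and dark. % inhibition was taken from OD405 against a DMSO-containing growth control. Amphotericin B served as the positive control; tests in duplicate.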

Candida albicans [2] = assay: Antifungal activity against Candida albicans ATCC 10231 assessed as inhibition of fungal growth at 25 uM after 24 hrs by microbroth dilution method; assay type: functional; conditions: ATCC 10231, 24 h
Procedure, shortened: (§2)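 CLSI M-27 A2 broth microdilution in RPMI-1640. Peptides were taken from DMSO stocks to final 200–3.125 µM (twofold series). Inoculum was 1–5 × 10^3 CFU/ml from 24 h Sabouraud-chloramphenicol slant cultures at 35 °C. Plates were incubated 24 h at 35 °C in a moist dark chamber. OD405 was read, and % inhibition was taken against a DMSO-matched growth control. Amphotericin B served as the positive control; duplicates.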

Cryptococcus neoformans [3] = assay: Antifungal activity against Cryptococcus neoformans ATCC 32264 assessed as inhibition of fungal growth at 6.25 uM after 48 hrs by microbroth dilution method; assay type: functional; conditions: ATCC 32264, 48 h; procedure, shortened: as §1
Cryptococcus neoformans [4] = assay: Antifungal activity against Cryptococcus neoformans ATCC 32264 assessed as inhibition of fungal growth at 25 uM after 48 hrs by microbroth dilution method; assay type: functional; conditions: ATCC 32264, 48 h; procedure, shortened: as §1
Cryptococcus neoformans [5] = assay: Antifungal activity against Cryptococcus neoformans ATCC 32264 assessed as inhibition of fungal growth at 100 uM after 48 hrs by microbroth dilution method; assay type: functional; conditions: ATCC 32264, 48 h; procedure, shortened: as §1
Candida albicans [6] = assay: Antifungal activity against Candida albicans ATCC 10231 assessed as inhibition of fungal growth at 50 uM after 24 hrs by microbroth dilution method; assay type: functional; conditions: ATCC 10231, 24 h; procedure, shortened: as §2
Candida albicans [7] = assay: Antifungal activity against Candida albicans ATCC 10231 assessed as inhibition of fungal growth at 200 uM after 24 hrs by microbroth dilution method; assay type: functional; conditions: ATCC 10231, 24 h; procedure, shortened: as §2
Cryptococcus neoformans [8] = assay: Antifungal activity against Cryptococcus neoformans ATCC 32264 assessed as inhibition of fungal growth at 200 uM after 48 hrs by microbroth dilution method; assay type: functional; conditions: ATCC 32264, 48 h; procedure, shortened: as §1
Cryptococcus neoformans [9] = assay: Antifungal activity against Cryptococcus neoformans ATCC 32264 assessed as inhibition of fungal growth at 12.5 uM after 48 hrs by microbroth dilution method; assay type: functional; conditions: ATCC 32264, 48 h; procedure, shortened: as §1
Candida albicans [10] = assay: Antifungal activity against Candida albicans ATCC 10231 assessed as inhibition of fungal growth at 100 uM after 24 hrs by microbroth dilution method; assay type: functional; conditions: ATCC 10231, 24 h; procedure, shortened: as §2
Candida albicans [11] = assay: Antifungal activity against Candida albicans ATCC 10231 assessed as inhibition of fungal growth at 12.5 uM after 24 hrs by microbroth dilution method; assay type: functional; conditions: ATCC 10231, 24 h; procedure, shortened: as §2
Cryptococcus neoformans [12] = assay: Antifungal activity against Cryptococcus neoformans ATCC 32264 assessed as inhibition of fungal growth at 3.125 uM after 48 hrs by microbroth dilution method; assay type: functional; conditions: ATCC 32264, 48 h; procedure, shortened: as §1
[13] = Toxicity in Poecilia reticulata assessed as mortality at 13.6 ug/ml after 72 hrs; assay type: organism-based; conditions: in vivo, read-out: Activity
Procedure, shortened: (§3)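 Acute toxicity in guppy (P. reticulata): 10 fish per concentration held in jars with the test solution for 96 h. Peptide added from aqueous stock diluted in DMSO to the final concentration. Dead fish counted and removed every 24 h, and condition noted. Percent mortality recorded at 96 h. Two experiments, each in triplicate.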

[14] = Toxicity in Poecilia reticulata assessed as mortality at 13.6 ug/ml after 96 hrs; assay type: organism-based; conditions: in vivo, read-out: Activity; procedure, shortened: as §3
[15] = Toxicity in Poecilia reticulata assessed as mortality at 13.6 ug/ml after 24 hrs; assay type: organism-based; conditions: in vivo, read-out: Activity; procedure, shortened: as §3
Cryptococcus neoformans [16] = assay: Antifungal activity against Cryptococcus neoformans ATCC 32264 assessed as inhibition of fungal growth after 48 hrs by microbroth dilution method; assay type: functional; conditions: ATCC 32264, 48 h; procedure, shortened: as §1
[17] = Toxicity in Poecilia reticulata assessed as mortality at 13.6 ug/ml after 48 hrs; assay type: organism-based; conditions: in vivo, read-out: Activity; procedure, shortened: as §3
Candida albicans [18] = assay: Antifungal activity against Candida albicans ATCC 10231 assessed as inhibition of fungal growth after 24 hrs by microbroth dilution method; assay type: functional; conditions: ATCC 10231, 24 h; procedure, shortened: as §2

| Compound | inhibition at 50 µM (Cryptococcus neoformans [1]) | inhibition at 25 µM (Candida albicans [2]) | inhibition at 6.25 µM (Cryptococcus neoformans [3]) | inhibition at 25 µM (Cryptococcus neoformans [4]) | inhibition at 100 µM (Cryptococcus neoformans [5]) | inhibition at 50 µM (Candida albicans [6]) | inhibition at 200 µM (Candida albicans [7]) | inhibition at 200 µM (Cryptococcus neoformans [8]) | inhibition at 12.5 µM (Cryptococcus neoformans [9]) | inhibition at 100 µM (Candida albicans [10]) | inhibition at 12.5 µM (Candida albicans [11]) | inhibition at 3.125 µM (Cryptococcus neoformans [12]) | mortality at 72 h, 13.6 ug/ml [13] | mortality at 96 h, 13.6 ug/ml [14] | mortality at 24 h, 13.6 ug/ml [15] | MIC50 (Cryptococcus neoformans [16]) | MIC (Cryptococcus neoformans [16]; read-out: MIC100) | mortality at 48 h, 13.6 ug/ml [17] | MIC50 (Candida albicans [18]) | MIC (Candida albicans [18]; read-out: MIC100) |
| --- | --- | --- | --- | --- | --- | --- | --- | --- | --- | --- | --- | --- | --- | --- | --- | --- | --- | --- | --- | --- |
| CC(=O)N1CCN(c2ccc(OCC3COC(Cn4ccnc4)(c4ccc(Cl)cc4Cl)O3)cc2)CC1 (configuration not stated) [KETOCONAZOLE] | 100% | 100% | 100% | 100% | 100% | 100% | 100% | 100% | 100% | 100% | 100% | 100% | – | – | – | – | – | – | – | – |
| CC[C@H](C)[C@H](NC(=O)[C@H](CCC(N)=O)NC(=O)[C@@H](N)CCCNC(=N)N)C(=O)N[C@@H](CCCNC(=N)N)C(N)=O (H-RQIR-NH2) | 18.8% | – | 0% | 19.3% | 40.2% | – | – | 65.7% | 3.34% | – | – | 0% | – | – | – | – | – | – | – | – |
| C[C@H](NC(=O)[C@H](CCC(N)=O)NC(=O)[C@@H](N)CCCNC(=N)N)C(=O)N[C@@H](CCCCN)C(N)=O (H-RQAK-NH2) | 0% | – | 0% | 0% | 0% | – | – | 0% | 0% | – | – | 0% | – | – | – | – | – | – | – | – |
| H-RQIRRWWQWRR-NH2 | 100% | 46.6% | – | 100% | 100% | 100% | 100% | 100% | 51.2% | 100% | 22.9% | – | 0% | 0% | 0% | ≤ 12.5 µM | 25 µM | 0% | ≤ 25 µM | 50 µM |
| C[C@H](N)C(=O)N[C@@H](C)C(=O)N[C@@H](C)C(=O)N[C@@H](C)C(N)=O (H-AAAA-NH2) | 17.3% | – | 12.4% | 20.4% | 24.6% | – | – | 25% | 11.8% | – | – | 5.93% | – | – | – | – | – | – | – | – |
| C[C@H](NC(=O)[C@H](C)NC(=O)[C@H](C)NC(=O)[C@@H](N)CCCNC(=N)N)C(N)=O (H-RAAA-NH2) | 8.43% | – | 4.96% | 8.9% | 8.45% | – | – | 38.4% | 6.08% | – | – | 0% | – | – | – | – | – | – | – | – |
| CC[C@H](C)[C@H](NC(=O)[C@@H](N)CCCCN)C(=O)N[C@@H](CCC(N)=O)C(=O)N[C@@H](CCCNC(=N)N)C(N)=O (H-KIQR-NH2) | 30.9% | – | 21.2% | 26.9% | 44.1% | – | – | 47.6% | 25.1% | – | – | 20.9% | – | – | – | – | – | – | – | – |
| H-NRRMKWKK-NH2 | 23.3% | 0% | – | 6.71% | 34.8% | 0% | 11% | 63.6% | 6.64% | 4.59% | 0% | – | – | – | – | – | – | – | – | – |
| CC[C@H](C)[C@H](NC(=O)[C@H](CCC(N)=O)NC(=O)[C@@H](N)CCCNC(=N)N)C(=O)N[C@@H](CCCCN)C(N)=O (H-RQIK-NH2) | 18.4% | – | 19.9% | 17.5% | 36.6% | – | – | 55.4% | 11.2% | – | – | 12.2% | – | – | – | – | – | – | – | – |
